Legend:
[1] = folding enthalpy; higher = less favourable; fluorescence melt of hairpins on a sequencing array, two-state fit; conditions: sodium 0.088 M
Outline: (§1)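 With Cy3 and quencher oligos annealed, library hairpins on a sequenced MiSeq flow cell were imaged for Cy3 fluorescence in 50 mM Na-HEPES pH 8.0, 25 mM NaCl, in 2.5 °C steps up to 60 °C. Melting temperature and folding enthalpy were derived from bootstrapped two-state fits of signals normalised to pre-quench Cy3 and to control constructs. Four replicates were combined by inverse variance, with fitted temperatures raised by 9.35 °C to match UV melts.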

[2] = melting temperature; fluorescence melt of hairpins on a sequencing array, two-state fit, raised by 9.35 °C to match UV melts; conditions: sodium 0.088 M
Outline: as §1

Row | Sequence | folding enthalpy [1] | Tm [2]
1 | GCGGGGCGAAAGCCAGGC ((..(((....)))..)) | -17.5 kcal/mol | 59.1 °C
2 | GCGGGGCGAAAGCCGAGC ((..(((....)))..)) | -24.9 kcal/mol | 66.2 °C
3 | GCGGGGCGCCGC ((((....)))) | -14.7 kcal/mol | 66.1 °C
4 | GCGGGGGGAAACCCCCAC (.(((((....))))).) | -11.2 kcal/mol | 46 °C
5 | GCGGGGGGAAACCCCTGC ((.((((....)))).)) | -31.9 kcal/mol | 61.9 °C
6 | GCGGGGGGAAACTCCCGC (((((.(....).))))) | -33.8 kcal/mol | 68.4 °C
7 | GCGGGGTTCCGC ((((....)))) | -18.7 kcal/mol | 61.1 °C
8 | GCGGGTGGAAACACCCAC (.(((((....))))).) | -11.5 kcal/mol | 48.7 °C
9 | GCGGGTGGAAACGCCTGC ((.((.(....).)).)) | -28 kcal/mol | 51.7 °C
10 | GCGGTACGAAAGTAACGC (((.(((....))).))) | -38.8 kcal/mol | 67.7 °C
11 | GCGGTAGGAAACTGTCGC (((..((....))..))) | -30.3 kcal/mol | 43.8 °C
12 | GCGGTATACCGC ((((....)))) | -27.4 kcal/mol | 60.7 °C
13 | GCGGTATCGAAAGATCGC (((..(((....)))))) | -24.1 kcal/mol | 47.1 °C
14 | GCGGTCACCCGC ((((....)))) | -24.6 kcal/mol | 56.2 °C
15 | GCGGTCCACCGC ((((....)))) | -26.2 kcal/mol | 68.5 °C
16 | GCGGTCCCCCGC ((((....)))) | -21.9 kcal/mol | 57.7 °C
17 | GCGGTCGAAAGACGCCGC ((((((....)))..))) | -19.9 kcal/mol | 56.4 °C
18 | GCGGTCGCGAAAGCGCGC (((..(((....)))))) | -16.1 kcal/mol | 59.7 °C
19 | GCGGTCGGAAACGACCAC (.(((((....))))).) | -11.6 kcal/mol | 48.4 °C
20 | GCGGTCGTCCGC ((((....)))) | -31.1 kcal/mol | 56.9 °C
21 | GCGGTCTCCGC ((((...)))) | -29.1 kcal/mol | 56.3 °C
22 | GCGGTGACCGC ((((...)))) | -23.6 kcal/mol | 56.6 °C
23 | GCGGTGAGCCGC ((((....)))) | -23 kcal/mol | 66.8 °C
24 | GCGGTGCCGAAAGGCCGC (((..(((....)))))) | -19.4 kcal/mol | 62.3 °C
25 | GCGGTGCGAAAGCCACGC (((..((....))..))) | -19.8 kcal/mol | 61.5 °C

Row | Sequence | folding enthalpy [1] | Tm [2]
26 | GCGGTGCGAAAGCCCTGC ((.(.((....)).).)) | -21.2 kcal/mol | 49.5 °C
27 | GCGGTGCGAAAGCCGCGC (((..((....))..))) | -27.7 kcal/mol | 68.9 °C
28 | GCGGTGCGAAAGCTACGC (((..((....))..))) | -33.5 kcal/mol | 63.9 °C
29 | GCGGTGCGAAAGCTCTGC ((.(.((....)).).)) | -20.2 kcal/mol | 54.3 °C
30 | GCGGTGCGAAAGCTTCGC (((..((....))..))) | -16.4 kcal/mol | 58.2 °C
31 | GCGGTGCTCCGC ((((....)))) | -18.6 kcal/mol | 56.1 °C
32 | GCGGTGGACCGC ((((....)))) | -26.6 kcal/mol | 59.6 °C
33 | GCGGTGGGAAACCACTGC ((.((((....)))).)) | -38.9 kcal/mol | 60.4 °C
34 | GCGGTGTGCCGC ((((....)))) | -19.1 kcal/mol | 67.6 °C
35 | GCGGTTACGAAAGTACGC (((..(((....)))))) | -26.7 kcal/mol | 48.4 °C
36 | GCGGTTCGAAAGAATCGC (((.(((....))).))) | -43.4 kcal/mol | 66.4 °C
37 | GCGGTTGCGAAAGCACGC (((..(((....)))))) | -19.9 kcal/mol | 56.6 °C
38 | GCGGTTGGAAACGACTGC ((.((.(....).)).)) | -15.3 kcal/mol | 37.8 °C
39 | GCGGTTGGAAACGATCGC (((.(.(....).).))) | -28.5 kcal/mol | 45.3 °C
40 | GCGGTTTTCCGC ((((....)))) | -30.3 kcal/mol | 58.4 °C
41 | GCGTAACAACGC ((((....)))) | -27 kcal/mol | 52.9 °C
42 | GCGTAACGACGC ((((....)))) | -21.9 kcal/mol | 51.4 °C
43 | GCGTAAGAAATTACGC ((((((....)))))) | -40.4 kcal/mol | 55.3 °C
44 | GCGTAATCACGC ((((....)))) | -21.9 kcal/mol | 52.7 °C
45 | GCGTACAAACGC ((((....)))) | -21.5 kcal/mol | 51.1 °C
46 | GCGTACCACGC ((((...)))) | -24.7 kcal/mol | 55.9 °C
47 | GCGTACCCACGC ((((....)))) | -21.2 kcal/mol | 53.1 °C
48 | GCGTACGAAAGTAAACGC ((((((....)))..))) | -34.5 kcal/mol | 51.9 °C
49 | GCGTACGAAAGTACCGC ((((((....))).))) | -22.2 kcal/mol | 56.8 °C
50 | GCGTACGAAAGTAGCCGC ((((((....)))..))) | -14.4 kcal/mol | 51.2 °C

Row | Sequence | folding enthalpy [1] | Tm [2]
51 | GCGTACGAACGC ((((....)))) | -23.9 kcal/mol | 51.5 °C
52 | GCGTACGGAAACACACGC ((((..(....)..)))) | -28.7 kcal/mol | 38.8 °C
53 | GCGTACGGAAACGTACAC (.(((((....))))).) | -15.1 kcal/mol | 42.8 °C
54 | GCGTACGTACGC ((((....)))) | -29.9 kcal/mol | 55.3 °C
55 | GCGTACTCGAAAGAGCGC (((..(((....)))))) | -28.6 kcal/mol | 47.8 °C
56 | GCGTAGACACGC ((((....)))) | -19.8 kcal/mol | 50.7 °C
57 | GCGTAGATACGC ((((....)))) | -19.8 kcal/mol | 52.9 °C
58 | GCGTAGCCGAAAGGCCGC (((..(((....)))))) | -16.8 kcal/mol | 58 °C
59 | GCGTAGCGAAAGCATCGC (((..((....))..))) | -15.4 kcal/mol | 55.1 °C
60 | GCGTAGCGAAAGCCACGC ((((.((....)).)))) | -18.7 kcal/mol | 60.1 °C
61 | GCGTAGCGAAAGCTATGC ((.((((....)))).)) | -18 kcal/mol | 62.4 °C
62 | GCGTAGCGAAAGCTGGGC ((..(((....)))..)) | -12.1 kcal/mol | 49.3 °C
63 | GCGTAGCGAAAGCTTTGC ((..(((....)))..)) | -7.28 kcal/mol | 42.9 °C
64 | GCGTAGGAACGC ((((....)))) | -16.3 kcal/mol | 49.2 °C
65 | GCGTAGGCGAAAGCCCGC (((..(((....)))))) | -19.7 kcal/mol | 61.9 °C
66 | GCGTAGGGAAACCCACGC ((((.((....)).)))) | -37.3 kcal/mol | 54.3 °C
67 | GCGTAGGGAAACCTACAC (.(((((....))))).) | -14.5 kcal/mol | 40.8 °C
68 | GCGTAGGTACGC ((((....)))) | -20.3 kcal/mol | 52.8 °C
69 | GCGTATAAACGC ((((....)))) | -19.7 kcal/mol | 50.4 °C
70 | GCGTATCACGC ((((...)))) | -34.2 kcal/mol | 56.9 °C
71 | GCGTATGAAAATACGC ((((((....)))))) | -36 kcal/mol | 63 °C
72 | GCGTATGGAAACATATGC ((.((((....)))).)) | -46.8 kcal/mol | 47.8 °C
73 | GCGTATGGAAACATGTGC ((..(((....)))..)) | -11.6 kcal/mol | 38.8 °C
74 | GCGTATTACGC ((((...)))) | -25 kcal/mol | 54 °C
75 | GCGTATTCACGC ((((....)))) | -25.6 kcal/mol | 53 °C

Row | Sequence | folding enthalpy [1] | Tm [2]
76 | GCGTCAGAACGC ((((....)))) | -23.6 kcal/mol | 52 °C
77 | GCGTCAGCACGC ((((....)))) | -8.99 kcal/mol | 61.9 °C
78 | GCGTCAGGAAACCGACAC (.(((.(....).))).) | -16 kcal/mol | 27.4 °C
79 | GCGTCAGGAAACCGACGC (((((.(....).))))) | -32.9 kcal/mol | 58.6 °C
80 | GCGTCAGGACGC ((((....)))) | -26 kcal/mol | 56.5 °C
81 | GCGTCATCACGC ((((....)))) | -22.5 kcal/mol | 50.4 °C
82 | GCGTCCACACGC ((((....)))) | -27.1 kcal/mol | 52.4 °C
83 | GCGTCCACGAAAGTGCGC (((..(((....)))))) | -23.3 kcal/mol | 48.6 °C
84 | GCGTCCGAAAGGAACCGC ((((((....)))..))) | -20.3 kcal/mol | 48.5 °C
85 | GCGTCCGAAAGGAGTCGC ((((((....)))..))) | -22.9 kcal/mol | 49.5 °C
86 | GCGTCCGAAAGGATCCGC ((((((....)))..))) | -21.2 kcal/mol | 44.7 °C
87 | GCGTCCGAACGC ((((....)))) | -21.8 kcal/mol | 53.2 °C
88 | GCGTCCGGAAACGGACAC (.(((((....))))).) | -11.2 kcal/mol | 51 °C
89 | GCGTCCGGACGC ((((....)))) | -40.9 kcal/mol | 60.3 °C
90 | GCGTCCTCGAAAGAGCGC (((..(((....)))))) | -24.9 kcal/mol | 48.4 °C
91 | GCGTCGCCACGC ((((....)))) | -15.9 kcal/mol | 53.7 °C
92 | GCGTCGCGAAAGCCACGC ((((.((....)).)))) | -31.1 kcal/mol | 64 °C
93 | GCGTCGCGAAAGCCGCGC (((..((....))..))) | -29.7 kcal/mol | 66 °C
94 | GCGTCGCGAAAGCTAAGC ((.(.((....)).).)) | -20.2 kcal/mol | 51.4 °C
95 | GCGTCGCTACGC ((((....)))) | -13.7 kcal/mol | 55.2 °C
96 | GCGTCGTACGC ((((...)))) | -18.3 kcal/mol | 65.6 °C
97 | GCGTCTACGAAAGTACGC (((..(((....)))))) | -28.4 kcal/mol | 47.6 °C

Reference: the array DNA melting data of Ke et al. (doi:10.1101/2024.01.08.574731)
